ChEMBL document CHEMBL1135391, “Anti-Helicobacter pylori agents. 5. 2-(Substituted guanidino)-4-arylthiazoles and aryloxazole analogues” (2002)
Converted amounts (≈) assume the structure as drawn.

Legend:
Helicobacter pylori [1] = test: Minimum inhibitory concentration required to inhibit macroscopic colonial growth of Helicobacter pylori ranges from (6.25-12.5); format: functional
Method in brief: (§1)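 Agar dilution against 10 H. pylori strains (8001, 8003, 8004, 8007, 8008, 8009, 8011, 9005, FP1530, FP1532). Strains precultured 3 days at 37 °C on Brucella agar with 3% horse serum and 2% starch, then adjusted to McFarland No. 1. A 10²-fold dilution was spotted onto Brucella agar with 7% lysed horse blood and 2-fold drug dilutions. Plates incubated 3 days at 37 °C under 10% CO2. MIC is the lowest concentration preventing visible colonies; mean and range span the 10 strains.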

Helicobacter pylori [2] = test: Minimum inhibitory concentration required to inhibit macroscopic colonial growth of Helicobacter pylori; format: functional; method in brief: as §1
Helicobacter pylori [3] = test: Minimum inhibitory concentration required to inhibit macroscopic colonial growth of Helicobacter pylori; ranges from (3.13-6.25); format: functional; method in brief: as §1
Cavia porcellus [4] = species on record: Cavia porcellus; test: Inhibition of histamine-stimulated chronotropic response in isolated guinea pig right atrium at 1*10e-6 g/mL; format: functional, Cardiac atrium
Method in brief: (§2)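 Guinea pig atrial strip in Thyrode solution at 30 °C, gassed with 95% O2-5% CO2, initial tension 0.3-0.6 g. Beating rate recorded. Histamine hydrochloride 1 × 10⁻⁶ g/mL was given first. After washout, test compound at 1 × 10⁻⁶ g/mL was added 30 min later. Percent inhibition compares histamine-induced rate increases before and 30 min after compound.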

Helicobacter pylori [5] = test: Minimum inhibitory concentration required to inhibit macroscopic colonial growth of Helicobacter pylori; ranges from (6.25-25); format: functional; method in brief: as §1
Rattus norvegicus [6] = test: Inhibition of histamine-stimulated gastric acid secretion in lumen-perfused stomach of anesthetized rats after 1 mg/kg iv administration; format: functional
Method in brief: (§3)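 Male Sprague-Dawley rats, about 250 g, fasted 24 h and anesthetized with urethane 1.25 g/kg ip. Stomach lumen perfused with saline, perfusate titrated with 25 mM NaOH. Acid secretion was driven by iv histamine infusion at 3 mg/kg/h. At plateau, compound 1 mg/kg iv. Read-out is maximal inhibition of acid output, n = 2.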

Helicobacter pylori [7] = test: Minimum inhibitory concentration required to inhibit macroscopic colonial growth of Helicobacter pylori; ranges from (0.0125-0.1); format: functional; method in brief: as §1
Helicobacter pylori [8] = test: Minimum inhibitory concentration required to inhibit macroscopic colonial growth of Helicobacter pylori; ranges from(1.56-25); format: functional; method in brief: as §1
Helicobacter pylori [9] = test: Minimum inhibitory concentration required to inhibit macroscopic colonial growth of Helicobacter pylori; ranges from (0.1-0.78); format: functional; method in brief: as §1
Cavia porcellus [10] = species on record: Cavia porcellus; test: Inhibition of histamine-stimulated chronotropic response in isolated guinea pig right atrium at 1*10e-4 g/mL; format: functional, Cardiac atrium
Helicobacter pylori [11] = test: Minimum inhibitory concentration required to inhibit macroscopic colonial growth of Helicobacter pylori; ranges from (0.39-6.25); format: functional; method in brief: as §1
Helicobacter pylori [12] = test: Minimum inhibitory concentration required to inhibit macroscopic colonial growth of Helicobacter pylori; ranges from (1.56-12.5); format: functional; method in brief: as §1
Helicobacter pylori [13] = test: Minimum inhibitory concentration required to inhibit macroscopic colonial growth of Helicobacter pylori; ranges from (0.78-6.25); format: functional; method in brief: as §1
Helicobacter pylori [14] = test: Minimum inhibitory concentration required to inhibit macroscopic colonial growth of Helicobacter pylori;ranges from (0.10-0.78); format: functional; method in brief: as §1
Helicobacter pylori [15] = test: Minimum inhibitory concentration required to inhibit macroscopic colonial growth of Helicobacter pylori; ranges from (0.2-0.78); format: functional; method in brief: as §1
Helicobacter pylori [16] = test: Minimum inhibitory concentration required to inhibit macroscopic colonial growth of Helicobacter pylori; ranges from (0.05-0.2); format: functional; method in brief: as §1
Helicobacter pylori [17] = test: Minimum inhibitory concentration required to inhibit macroscopic colonial growth of Helicobacter pylori; ranges from (0.025-0.39); format: functional; method in brief: as §1
Helicobacter pylori [18] = test: Minimum inhibitory concentration required to inhibit macroscopic colonial growth of Helicobacter pylori; ranges from (0.025-0.1); format: functional; method in brief: as §1
Helicobacter pylori [19] = test: Minimum inhibitory concentration required to inhibit macroscopic colonial growth of Helicobacter pylori; ranges from (0.2-1.56); format: functional; method in brief: as §1
Helicobacter pylori [20] = test: Minimum inhibitory concentration required to inhibit macroscopic colonial growth of Helicobacter pylori; ranges from (0.00625-0.1); format: functional; method in brief: as §1
Helicobacter pylori [21] = test: Minimum inhibitory concentration required to inhibit macroscopic colonial growth of Helicobacter pylori; ranges from (0.2-3.13); format: functional; method in brief: as §1
Helicobacter pylori [22] = test: Minimum inhibitory concentration required to inhibit macroscopic colonial growth of Helicobacter pylori; ranges from (0.78-1.56); format: functional; method in brief: as §1
Helicobacter pylori [23] = test: Minimum inhibitory concentration required to inhibit macroscopic colonial growth of Helicobacter pylori; ranges from (3.13-12.5); format: functional; method in brief: as §1
Rattus norvegicus [24] = test: Inhibition of histamine-stimulated gastric acid secretion in lumen-perfused stomach of anesthetized rats; format: functional; method in brief: as §3
Cavia porcellus [25] = species on record: Cavia porcellus; test: Inhibition of histamine-stimulated chronotropic response in isolated guinea pig right atrium; format: functional, Cardiac atrium; method in brief: as §2
Helicobacter pylori [26] = test: Minimum inhibitory concentration required to inhibit macroscopic colonial growth of Helicobacter pylori; ranges from (3.13-[…]); format: functional; method in brief: as §1
Helicobacter pylori [27] = test: microbe, parasite or virus in culture
Helicobacter pylori [28] = test: Minimum inhibitory concentration required to inhibit macroscopic colonial growth of Helicobacter pylori; ranges from ([…]-6.25); format: functional; method in brief: as §1
Helicobacter pylori [29] = test: Minimum inhibitory concentration required to inhibit macroscopic colonial growth of Helicobacter pylori;ranges from (0.003-0.025); format: functional; method in brief: as §1

In the case of `COc1ccccc1CC/N=C(\N)Nc1nc(-c2c[nH]c(CNC(C)=O)n2)cs1`, the MIC (Helicobacter pylori [1]) is reported as 10.2 µg/mL (≈ 24.7 µM).
`CC[C@H]1OC(=O)[C@H](C)[C@@H](O[C@H]2C[C@@](C)(OC)[C@@H](O)[C@H](C)O2)[C@H](C)[C@@H](O[C@@H]2O[C@H](C)C[C@H](N(C)C)[C@H]2O)[C@](C)(OC)C[C@@H](C)C(=O)[C@H](C)[C@@H](O)[C@]1(C)O` [CLARITHROMYCIN] was tested, and the MIC (Helicobacter pylori [2]) was 0.057 µg/mL (≈ 0.0762 µM).
`CCCC/N=C(\N)Nc1nc(-c2ccnc(CNC(C)=O)n2)cs1` showed an MIC (Helicobacter pylori [3]) of 4.1 µg/mL (≈ 11.8 µM) and an Inhibition (Cavia porcellus [4]) of under 10%.
`COc1ccccc1CC/N=C(\N)Nc1nc(-c2cc(CNC(C)=O)on2)cs1` was tested, and the MIC (Helicobacter pylori [3]) was 4.4 µg/mL (≈ 10.6 µM) and the Inhibition (Cavia porcellus [4]) was under 10%.
`CC(=O)NCc1cccc(-c2csc(NC(=N)NCC(F)(F)F)n2)n1` showed an MIC (Helicobacter pylori [5]) of 13.4 µg/mL (≈ 36 µM).
Work on `COc1ccccc1CC/N=C(\N)Nc1nc(-c2csc(CNC(C)=O)n2)cs1` yielded an inhibition in vivo at 1 mg/kg (Rattus norvegicus [6]) of 23%, an MIC (Helicobacter pylori [7]) of 0.043 µg/mL (≈ 0.0999 µM) and an Inhibition (Cavia porcellus [4]) of 30%.
In the case of `Cc1ncc([N+](=O)[O-])n1CCO` [METRONIDAZOLE], the MIC (Helicobacter pylori [8]) is reported as 5.4 µg/mL (≈ 31.6 µM).
For `CCCC/N=C(\N)Nc1nc(-c2ccc(CNC(C)=O)s2)cs1`, the MIC (Helicobacter pylori [9]) was 0.32 µg/mL (≈ 0.91 µM) and the Inhibition (Cavia porcellus [10]) was under 10%.
`CCCC/N=C(\N)Nc1nc(-c2cccc(CNC(C)=O)c2)co1` showed an inhibition in vivo at 1 mg/kg (Rattus norvegicus [6]) of 60%, an MIC (Helicobacter pylori [11]) of 1.92 µg/mL (≈ 5.83 µM) and an Inhibition (Cavia porcellus [4]) of 93%.
Work on `CC/N=C(\N)Nc1nc(-c2cccc(CNC(C)=O)n2)cs1` yielded an MIC (Helicobacter pylori [12]) of 4.7 µg/mL (≈ 14.8 µM).
`CCC/N=C(\N)Nc1nc(-c2cccc(CNC(C)=O)n2)cs1` was tested, and the MIC (Helicobacter pylori [13]) was 2.9 µg/mL (≈ 8.72 µM).
`COc1ccccc1CC/N=C(\N)Nc1nc(-c2cccc(CNC(C)=O)c2)co1` was tested, and the inhibition in vivo at 1 mg/kg (Rattus norvegicus [6]) was 40%, the MIC (Helicobacter pylori [14]) was 0.3 µg/mL (≈ 0.736 µM) and the Inhibition (Cavia porcellus [4]) was 65%.
Molecule `COc1ccc(CC/N=C(\N)Nc2nc(-c3cccc(CNC(C)=O)n3)cs2)cc1` has an inhibition in vivo at 1 mg/kg (Rattus norvegicus [6]) of 18%, an MIC (Helicobacter pylori [15]) of 0.42 µg/mL (≈ 0.989 µM) and an Inhibition (Cavia porcellus [4]) of 24%.
`CC(=O)NCC/N=C(\N)Nc1nc(-c2cccc(CNC(C)=O)n2)cs1` was tested, and the MIC (Helicobacter pylori [5]) was 11.5 µg/mL (≈ 30.6 µM).
With `CC(=O)NCc1cccc(-c2csc(N/C(N)=N/CCC(C)C)n2)n1` the inhibition in vivo at 1 mg/kg (Rattus norvegicus [6]) was 86%, the Inhibition (Cavia porcellus [4]) was 80% and the MIC (Helicobacter pylori [16]) was 0.1 µg/mL (≈ 0.277 µM).
With `COc1cccc(CC/N=C(\N)Nc2nc(-c3cccc(CNC(C)=O)n3)cs2)c1` the inhibition in vivo at 1 mg/kg (Rattus norvegicus [6]) was 68%, the MIC (Helicobacter pylori [17]) was 0.14 µg/mL (≈ 0.33 µM) and the Inhibition (Cavia porcellus [4]) was 83%.
`COc1ccccc1CC/N=C(\N)Nc1nc(-c2cccc(CNC(C)=O)n2)cs1` showed an inhibition in vivo at 1 mg/kg (Rattus norvegicus [6]) of 65%, an MIC (Helicobacter pylori [18]) of 0.037 µg/mL (≈ 0.0872 µM) and an Inhibition (Cavia porcellus [4]) of 78%.
`CCCC/N=C(\N)Nc1nc(-c2cccc(CNC(C)=O)n2)cs1` was tested, and the inhibition in vivo at 1 mg/kg (Rattus norvegicus [6]) was 76%, the Inhibition (Cavia porcellus [4]) was 100% and the MIC (Helicobacter pylori [19]) was 0.59 µg/mL (≈ 1.7 µM).
BISMUTH SUBCITRATE gave an MIC (Helicobacter pylori [2]) of 18 µg/mL.
With `CC1(C)S[C@@H]2[C@H](NC(=O)[C@H](N)c3ccc(O)cc3)C(=O)N2[C@H]1C(=O)O` [AMOXICILLIN] the MIC (Helicobacter pylori [20]) was 0.021 µg/mL (≈ 0.0575 µM).
For `CCCC/N=C(\N)Nc1nc(-c2csc(CNC(C)=O)n2)cs1`, the inhibition in vivo at 1 mg/kg (Rattus norvegicus [6]) was 50%, the Inhibition (Cavia porcellus [4]) was 85% and the MIC (Helicobacter pylori [19]) was 0.52 µg/mL (≈ 1.48 µM).
`COc1ccccc1CC/N=C(\N)Nc1nc(-c2ncc(CNC(C)=O)o2)cs1` was tested, and the inhibition in vivo at 1 mg/kg (Rattus norvegicus [6]) was 50%, the MIC (Helicobacter pylori [21]) was 1.1 µg/mL (≈ 2.65 µM) and the Inhibition (Cavia porcellus [4]) was 37%.
Work on `CSCC/N=C(\N)Nc1nc(-c2cccc(CNC(C)=O)n2)cs1` yielded an MIC (Helicobacter pylori [22]) of 1.1 µg/mL (≈ 3.02 µM).
Molecule `CCCC/N=C(\N)Nc1nc(-c2nc(CNC(C)=O)no2)cs1` has an Inhibition (Cavia porcellus [4]) of under 10% and an MIC (Helicobacter pylori [23]) of 10.9 µg/mL (≈ 32.3 µM).
With `CNC(=C[N+](=O)[O-])NCCSCc1ccc(CN(C)C)o1` [RANITIDINE] the Inhibition (Rattus norvegicus [24]) was 72%, the Inhibition (Cavia porcellus [25]) was 44% and the MIC (Helicobacter pylori [2]) was over 1600 µg/mL.
`C/N=C(\N)Nc1nc(-c2cccc(CNC(C)=O)n2)cs1` gave an MIC (Helicobacter pylori [26]) of 5.1 µg/mL (≈ 16.8 µM).
With `CN/C(=N\CCSCc1nc[nH]c1C)NC#N` [CIMETIDINE] the inhibition in vivo at 1 mg/kg (Rattus norvegicus [6]) was 53%, the MIC (Helicobacter pylori [27]) was 1130 µg/mL (≈ 4480 µM) and the Inhibition (Cavia porcellus [4]) was 43%.
In the case of `CCCC/N=C(\N)Nc1nc(-c2cccc(CNC(C)=O)n2)co1`, the inhibition in vivo at 1 mg/kg (Rattus norvegicus [6]) is reported as 92%, the MIC (Helicobacter pylori [28]) is reported as 3.9 µg/mL (≈ 11.8 µM) and the Inhibition (Cavia porcellus [4]) is reported as 81%.
With `COc1ccccc1CC/N=C(\N)Nc1nc(-c2ccc(CNC(C)=O)s2)cs1` the MIC (Helicobacter pylori [29]) was 0.0065 µg/mL (≈ 0.0151 µM) and the Inhibition (Cavia porcellus [10]) was under 10%.
With `CCCC/N=C(\N)Nc1nc(-c2ccc(CNC(C)=O)o2)co1` the inhibition in vivo at 1 mg/kg (Rattus norvegicus [6]) was 51%, the Inhibition (Cavia porcellus [4]) was 82% and the MIC (Helicobacter pylori [5]) was 19.3 µg/mL (≈ 60.4 µM).
`COCC/N=C(\N)Nc1nc(-c2cccc(CNC(C)=O)n2)cs1` was tested, and the MIC (Helicobacter pylori [23]) was 6.7 µg/mL (≈ 19.2 µM).
Work on `CC(=O)NCc1cccc(-c2csc(NC(=N)NCCc3ccccc3)n2)n1` yielded an Inhibition (Rattus norvegicus [6]) of 50%, an Inhibition (Cavia porcellus [4]) of 71% and an MIC (Helicobacter pylori [16]) of 0.1 µg/mL (≈ 0.253 µM).
With `CC(=O)NCc1cccc(-c2csc(N/C(N)=N/CCN(C)C)n2)n1` the MIC (Helicobacter pylori [2]) was over 100 µg/mL.
